From ChEMBL document CHEMBL1123555, “1,2-Bis(sulfonyl)hydrazines. 3. Effects of structural modification on antineoplastic activity” (1987)

Legend:
Mus musculus [1] = species: Mus musculus; assay: Antitumor activity against B16 melanoma cells in mice, activity is expressed as optimal effective dose; type: functional
Procedure, shortened: (§1)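 Transplanted tumor in mice, given i.p. once daily for 6 consecutive days starting 24 h after implantation. Doses span 10-150 mg/kg per day as fine suspensions homogenized in a few drops of 20% aqueous Tween 80 and made up with isotonic saline. Groups of five; vehicle-injected tumor-bearing controls. %T/C = mean survival time treated/control × 100. Value is the daily dose giving maximum %T/C.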

L1210 = assay: Antitumor activity against L1210 leukemia cells in mice, activity is expressed as optimal effective dose.; type: functional, Mus musculus; procedure, shortened: as §1
[2] = Antitumor activity against B16 melanoma cells in mice, activity is expressed as average survival time of treated/control animals x 100.; type: functional, Mus musculus
Procedure, shortened: (§2)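 Compound given ip as a fine suspension (homogenized in drops of 20% aqueous Tween 80, made to volume with isotonic saline) at 10-150 mg/kg per day, once daily for 6 consecutive days starting 24 h after implantation. Vehicle-injected tumor-bearing controls were included. Read-out was survival time; body-weight change over therapy was the toxicity indicator.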

[3] = Antitumor activity against mouse B16 melanoma cells, calculated as average change in body weight from onset to termination of therapy; type: functional
Procedure, shortened: (§3)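 Tumor-bearing mice in groups of five, dosed i.p. daily for 6 days from 24 h post-implantation with suspensions in Tween 80/isotonic saline at 10-150 mg/kg per day; vehicle controls run alongside. Mice weighed during the experiment. Average percent body-weight change from onset to termination of therapy was taken as the toxicity index, reported at the optimal-survival dose.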

Mus musculus [4] = species: Mus musculus; assay: Antitumor activity against B16 melanoma cells in mice. Activity is expressed as optimal effective dose.; type: functional; procedure, shortened: as §1
Mus musculus [5] = species: Mus musculus; assay: Antitumor activity against L1210 leukemia cells in mice, activity is expressed as optimal effective dose; type: functional; procedure, shortened: as §1
Mus musculus [6] = species: Mus musculus; assay: Antitumor activity against L1210 leukemia cells in mice calculated as average change in body weight from onset to termination of therapy; type: functional; procedure, shortened: as §3
Mus musculus [7] = species: Mus musculus; assay: Antitumor activity against L1210 leukemia cells in mice (activity expressed as average survival time of treated/control animals x 100); type: functional; procedure, shortened: as §2
Mus musculus [8] = species: Mus musculus; assay: Antitumor activity against B16 melanoma cells in mice, activity is expressed as optimal effective dose.; type: functional; procedure, shortened: as §1
Mus musculus [9] = species: Mus musculus; assay: Antitumor activity against L1210 leukemia cells in mice, activity is expressed as average survival time of treated/control animals x 100; type: functional; procedure, shortened: as §2

Structure (SMILES) | Dose (Mus musculus [1]) | Dose (L1210) | T/C [2] | Weight change [3] | Dose (Mus musculus [4]) | Dose (Mus musculus [5]) | Weight change (Mus musculus [6]) | T/C (Mus musculus [7]) | Dose (Mus musculus [8]) | T/C (Mus musculus [9])
Cc1ccc(S(=O)(=O)N(C)NS(=O)(=O)Cc2ccccc2)cc1 | 50 mg/kg | 50 mg/kg | 172% | -2.4% |  |  |  |  |  | 
Cc1ccc(S(=O)(=O)N(C)NS(=O)(=O)c2ccc(Br)cc2)cc1 |  |  |  | -5.1% | 150 mg/kg | 50 mg/kg | 5.6% |  |  | 
CN(NS(=O)(=O)c1ccc2ccccc2c1)S(=O)(=O)c1ccc2ccccc2c1 | 100 mg/kg |  |  | 4.6% |  | 150 mg/kg | -3.3% |  |  | 
CN(NS(=O)(=O)c1ccc(Br)cc1)S(=O)(=O)c1ccc(Br)cc1 | 50 mg/kg |  | 160% | -3.8% |  | 150 mg/kg | 1.7% |  |  | 
CN(NS(=O)(=O)c1ccc2ccccc2c1)S(=O)(=O)c1ccc(Br)cc1 | 200 mg/kg |  |  | 3.7% |  | 100 mg/kg | 18.3% | 123% |  | 
CN(NS(C)(=O)=O)S(C)(=O)=O | 50 mg/kg |  | 278% | -7.9% |  | 25 mg/kg | -15.3% | 340% |  | 
Cc1ccc(S(=O)(=O)NN(C)S(=O)(=O)c2ccc(Br)cc2)cc1 |  |  |  |  |  | 100 mg/kg |  |  |  | 
COc1ccc(S(=O)(=O)N(CCCl)NS(=O)(=O)c2ccccc2)cc1 |  |  | 138% | -2.8% | 12.5 mg/kg | 10 mg/kg | 4.8% | 136% |  | 
CN(NS(=O)(=O)c1ccccc1)S(=O)(=O)c1ccc(Br)cc1 |  |  | 160% | 1.5% |  |  |  |  | 100 mg/kg | 
CN(NS(=O)(=O)c1ccc(Br)cc1)S(C)(=O)=O | 100 mg/kg |  | 235% | -11.4% |  | 40 mg/kg | 6.3% | 191% |  | 
COc1ccc(S(=O)(=O)N(CCCl)NS(C)(=O)=O)cc1 |  |  | 184% | 3.8% | 10 mg/kg | 10 mg/kg | -10.9% |  |  | 214%
COc1ccc(S(=O)(=O)NN(C)S(C)(=O)=O)cc1 | 60 mg/kg | 60 mg/kg | 233% | -11.9% |  |  | -13.7% | 221% |  | 
COc1ccc(S(=O)(=O)NN(C)S(=O)(=O)c2ccc(Br)cc2)cc1 | 100 mg/kg |  |  | 1.3% |  | 100 mg/kg | 7.8% |  |  | 
COc1ccc(S(=O)(=O)N(C)NS(=O)(=O)c2ccccc2[N+](=O)[O-])cc1 | 150 mg/kg |  | 158% | 1.5% |  |  |  |  |  | 
COc1ccc(S(=O)(=O)N(C)NS(=O)(=O)c2ccc(Br)cc2)cc1 |  |  |  | -0.1% | 100 mg/kg | 100 mg/kg | 3.4% |  |  | 
